Source: PubChem
Most compounds without a hit are left out; they make up all but 2.6% or so of the library.
HSF1 activator: increases HSF-1 driven luciferase reporter signal; NIH3T3-HGL HSF-1 luciferase reporter, MG132, 8 h; 100% = twice DMSO control signal; 300,000 tested, 1.7% active; activation, % at 9 µM; AID 504408;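 active = mean replicate activation of at least 50% with a set share of replicates each reaching 50%; inconclusive = only one of those two conditions met; inactive = mean below 50% and too few replicates reaching it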;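 note: 0% = median of the neutral control wells and 100% = twice that signal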
Mdm2 ligase inh: Mdm2 E3 ligase (human) inhibition; 210,000 tested, 0.11% active; cell-based MDM2 ubiquitination luciferase reporter, 2 h; 0 = plate control, 100 = twice control, blank-subtracted; signal enhancement, % at 5 µM; Q00987;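 active = signal enhancement of 30% or more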;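 note: luminescence tracks abundance of the self-degrading MDM2-luciferase fusion protein; higher signal means inhibition of MDM2 E3 ligase activity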
Target sequence (Q00987 whole entry, looked up, the tested form may be a part): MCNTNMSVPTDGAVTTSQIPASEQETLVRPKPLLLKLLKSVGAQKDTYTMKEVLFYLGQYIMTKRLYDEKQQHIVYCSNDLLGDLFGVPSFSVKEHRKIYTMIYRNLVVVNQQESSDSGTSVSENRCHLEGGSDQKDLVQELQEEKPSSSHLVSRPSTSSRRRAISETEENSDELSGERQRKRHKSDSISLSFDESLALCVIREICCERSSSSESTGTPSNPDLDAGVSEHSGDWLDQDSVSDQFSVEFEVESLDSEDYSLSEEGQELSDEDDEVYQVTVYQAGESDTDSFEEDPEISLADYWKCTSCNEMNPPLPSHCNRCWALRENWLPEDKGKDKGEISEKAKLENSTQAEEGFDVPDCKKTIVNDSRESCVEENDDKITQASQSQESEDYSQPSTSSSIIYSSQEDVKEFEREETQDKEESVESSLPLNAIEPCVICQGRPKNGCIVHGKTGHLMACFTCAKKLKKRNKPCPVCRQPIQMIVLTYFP
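Test system: stable mammalian line carrying autodegrading MDM2–luciferase fusion reporter; quantity: 2000 cells in each well; times: 4 h cell settling then 2 h compound exposure, 37 °C; detection: luminescence with SteadyLite reagent, 15 min at room temperature; evaluation: percent signal gain over controls, blank-subtracted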
HSF1 inhib: HSF1 inhibition; NIH3T3-HGL HSE-luciferase, MG132-induced, luminescence 8 h; hits give low values; AID 2098; activity change, negative = inhibition, % at 7.5 µM (by protocol); 300,000 tested, 0.77% active;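 active = more than half of replicate wells show activity change below -50%, luminescence cut by over half; inconclusive = some wells, but at most half, below -50%; inactive = no replicate well below -50%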;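 note: luciferase reports HSF-1 transcriptional activity via heat shock element; 0% = median of DMSO wells and -100% = zero luminescence signal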
Hsp70 act: transcriptional activators of Hsp70; HeLa Hsp70 promoter luciferase reporter, luminescence; scaled: vehicle 0, proteasome-inhibitor control 100%; activation, % at 10 µM; 200,000 tested, 0.04% active; AID 1203;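 active = activation above the mean across all tested compounds plus 3 SD, cutoff set per campaign, cut at about 5.5% in these data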;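 note: 100% = MG132 at 30 µM as the positive control and 0% = DMSO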
HSV replic up: increases HSV replication in cells. HSV replication augmentation in cells, fold increase. maximum fold increase. 220,000 tested, 0.005% active. AID 1956; in the data active = maximum fold increase above about 1.5; inconclusive = no clear call, values can overlap the other calls; tested in PC3 cells
Rad51 HR inh: blocks human Rad51 in homologous recombination. 200,000 tested, 0.085% active. AID 1385. inhibition, % at 10 µM. Q06609. hRad51 DNA strand exchange, fluorescence dequenching;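 active = inhibition above 40% at the single screening dose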;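 note: 0% = DMSO control wells and 100% = blanks with heterologous ssDNA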
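Read-out basis: percent inhibition relative to plate controls and blanks / Assay system: human Rad51 nucleoprotein filaments preassembled on unlabelled ssDNA / Timing: filaments 15 min 37 °C, then compound 30 min / Control set: per-plate controls and blanks / Technique: fluorescence dequenching at 485/520 nm / Compound: 10 µM final, single point / Also added: Fluorescein- and BHQ1-tagged 47-mer duplex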
Numbers without * were called inactive; i = inactive; u = inconclusive; x = not tested or not shown.

SMILES | HSF1 activator | Mdm2 ligase inh | HSF1 inhib | Hsp70 act | HSV replic up | Rad51 HR inh
O=[N+]([O-])c1ccc(-c2cnc3ccccc3n2)cc1 | 35 | x | 21 | x | x | x
O=[N+]([O-])c1cc2cccnc2c2ncccc12 | x | -8 | -21 | x | i | 6
CCCc1cc(=O)[nH]c(SCC(=O)Nc2sc3c(c2C(N)=O)CCCC3)n1 | -17 | x | -17 | x | x | x
O=C(NCc1ccccc1)c1cccc(COc2cc(Cl)ccc2Cl)c1 | 42 | 2 | 20 | 0 | i | -2
Cc1ccc(NS(=O)(=O)c2ccc3c(c2)C(=O)c2ccccc2C3=O)c(C)c1 | x | 2 | x | 0 | i | 3
O=C1CCCN1CCC(=O)N1CCCC(N2CCN(c3ccccc3F)CC2)C1 (stereo not drawn) | -23 | x | -6 | x | x | x
O=C(CCN1C(=O)/C(=C/c2ccc(Cl)cc2)SC1=S)NCCCn1ccnc1 | -3 | x | 2 | x | x | x
CCOC(=O)c1c(C)[nH]c(C(=O)OCc2ccccc2)c1C | 62* | x | 46 | x | x | x
Cc1cc(C)c2nc3s/c(=C/c4ccccc4)c(=O)n3c2c1 | x | 5 | x | 0 | i | -1
COc1cc(C(=O)OCCN2CCCCC2)ccc1O | -1 | -18 | 0 | 0 | i | -11
CCNC(=O)C(=O)NCC1CCCN1S(=O)(=O)c1cccs1 (stereo not drawn) | 1 | x | -7 | x | x | x
CN(C)c1ccc(C(C[N+](=O)[O-])c2c(N)n(C)c(=O)n(C)c2=O)c(F)c1C#N (stereo not drawn) | 66* | x | 53 | x | x | x
O=C(/C=C/c1cn(CC(O)CN2CCCCC2)c2ccccc12)c1ccccc1 (stereo not drawn) | 14 | -8 | 13 | x | i | -37
COc1ccccc1CNC(=O)c1ccccc1NC(=O)C1=C(C)OCCS1 | 28 | x | 4 | x | x | x
COc1ccc(N2C(=O)[C@@H]3[C@H](C2=O)[C@H]2c4ccccc4C=CN2[C@@H]3C(C)=O)cc1 | x | 1 | x | 0 | i | 0
Cn1c(COc2ccccc2Br)nc2ccccc21 | 70* | x | 49 | x | x | x
O=c1c2ccccc2oc2cc(C#Cc3ccccn3)ccc12 | 63* | x | 40 | x | i | -2
Cc1ccc(N2C(=O)C3CC(c4ccccc4)=C4C5C=CC(C6C(=O)N(c7ccc(C)cc7C)C(=O)C56)C4C3C2=O)c(C)c1 (stereo not drawn) | 88* | -12 | 40 | 0 | i | -8
CCC(=O)Nc1cccc(NC(=S)NC(=O)c2ccc(Cl)cc2Cl)c1 | 1 | -3 | 6 | 0 | i | x
CCOc1ccc(C(=O)Cc2cc3cccc(OC)c3oc2=O)cc1 | 15 | x | 3 | x | x | x
Cc1ccn(CCC(=O)Nc2ccc3c(c2)OCO3)n1 | 4 | x | 1 | x | x | x
Cn1c(SCc2ccc(C#N)cc2Cl)nc2ccccc21 | 93* | -14 | 74 | 0 | i | -11
CCn1c(=O)n(CC)c2cc(N3CCCC3)c(NC(=O)c3ccc(OC)c(Br)c3)cc21 | -78 | x | -71* | x | x | x
O=C(Cc1ccc([N+](=O)[O-])cc1)OCc1c(F)cccc1Cl | 56* | x | 39 | x | x | x
Cc1ccc(C=C2C(Cl)=C(Cl)C(Cl)=C2Cl)cc1 | 4 | 49* | 7 | x | i | -3
SMILES | HSF1 activator | Mdm2 ligase inh | HSF1 inhib | Hsp70 act | HSV replic up | Rad51 HR inh
COc1cccc(COC(=O)c2ccc3c(c2)NC(=O)C(C)S3)c1OC (stereo not drawn) | -82 | x | -77* | x | x | x
NC(=O)C1CCN(C(=O)c2ccc3c(=O)n(Cc4ccco4)c(SCc4ccc([N+](=O)[O-])cc4)nc3c2)CC1 | 33 | x | 21 | x | x | x
Cc1ccc(-c2ccc(S(=O)(=O)NCc3ccco3)cc2)cc1 | 2 | -20 | 4 | 0 | i | x
CCOC(=O)c1c(NC(=O)CSc2nnc(-c3c[nH]c4ccccc34)n2C)sc2c1CCCC2 | -65 | x | -56* | 0 | i | 6
COc1ccc(CNCCC2(Cc3ccccc3)CC(C)N(C)CC2C)cc1OC (stereo not drawn) | -6 | 3 | -9 | 0 | i | -4
COc1ccc(C(CNC(=O)c2oc3ccc(F)cc3c2C)N2CCCCC2)cc1 (stereo not drawn) | -2 | x | -1 | x | x | x
O=C(Nc1ccc(Nc2ccccc2)cc1)Nc1ccccc1Cl | 56* | -4 | 34 | x | i | 13
Cc1cccc(C(=O)O/N=C(\N)c2ccccn2)c1 | -52 | x | -49 | x | x | x
CCOC(=O)C1CCCN(CC(=O)Nc2c(C(=O)OC)[nH]c3ccccc23)C1 (stereo not drawn) | 60* | 8 | 16 | 0 | i | -1
COc1c(N2CCN(C(=S)NC3CC4CCC3C4)C(C)C2)c(F)cc2c(=O)c(C(=O)O)cn(C3CC3)c12 (stereo not drawn) | -68 | -3 | -55* | x | i | x
O=C1CCN(CCc2ccccc2)CCN1CCSc1ccccc1 | 6 | x | 4 | x | x | x
Cc1ccsc1/C=N/n1c(-c2ccccn2)n[nH]c1=S | -10 | -4 | -5 | 0 | i | -5
N#C/C(=C\c1ccc(OCc2cccc(C(=O)O)c2)cc1)C(=O)NCc1ccco1 | -13 | -22 | -5 | x | i | 5
CC(CC(=O)O)CC(=O)Nc1ccc(Br)cc1 (stereo not drawn) | 22 | -7 | -7 | x | i | x
Fc1ccc(CSc2nc3ccccc3[nH]2)cc1 | 61* | -11 | 28 | 0 | i | -4
CC(=O)c1cccc(OC(=O)c2ccc3c(=O)n4c(nc3c2)CCC4)c1 | 2 | x | 0 | x | x | x
O=C(Nc1ccc(N2CCCCC2)cc1)c1ccc([N+](=O)[O-])o1 | 91* | x | 67 | x | x | x
CCOc1cc(N)c(Cl)cc1C(=O)NCC1CN(Cc2ccc(F)cc2)CCO1 (stereo not drawn) | 10 | x | 14 | x | i | -2
O=C(COC(=O)c1ccccc1C(=O)c1ccccc1)NCCc1ccccc1 | 55* | -14 | 17 | 0 | i | -1
CN1CCN(S(=O)(=O)c2cccc(C(=O)NCCC3=CCCCC3)c2)CC1 | -82 | x | -76* | x | x | x
Cc1ccc(C(=O)N/C(=C\c2ccc(-c3cccc([N+](=O)[O-])c3)o2)C(=O)NCCCN(C)C)cc1 | 10 | x | -2 | x | x | x
COc1ccc(C(=O)Nc2nc3ccccc3s2)c(OC)c1 | -93 | x | -93* | x | x | x
CN(CC(=O)Nc1cccc2ccccc12)C(=O)c1cccc(S(=O)(=O)N(C)C)c1 | 2 | x | 7 | x | i | x
CCOC(=O)CSc1nc2c(sc(=S)n2-c2ccccc2OC)c(=O)n1-c1ccccc1OC | 46 | x | 30 | x | x | x
O=C1S/C(=C\c2ccc(N3CCOCC3)o2)C(=O)N1Cc1ccc(F)cc1 | x | -10 | x | 0 | i | i
Cc1cc(C(=O)CN2C(=O)NC3(CCCCC3)C2=O)c(C)n1Cc1ccco1 | 89* | -3 | 44 | 0 | i | -2
O=C(Nc1nc(-c2ccc(Cl)s2)cs1)c1ccco1 | 67* | 7 | 32 | 0 | i | 3
CC(=O)Nc1ccc(N=NN2CCOCC2)cc1 | -2 | -13 | -5 | 0 | i | 5
Cc1[nH]c(C)c(C(=O)/C=C/c2ccc([N+](=O)[O-])cc2)c1C | 70* | x | 33 | x | x | x
